Here are results for three molecules from ChEMBL document CHEMBL3421608, “Discovery and optimization of a novel series of Dyrk1B kinase inhibitors to explore a MEK resistance hypothesis” (J Med Chem, 2015).

Values after ≈ are worked out from the molar mass of the structure shown. Active and inactive are the calls of the source. No cut-off for these calls is given here.

The term IC50 denotes the concentration at which inhibition is half-maximal. In general, solubility refers to how much of the substance goes into solution per volume. For orientation: clearance means the volume of plasma or blood freed of the substance per unit of time. In general, bioavailability refers to the share of a dose that reaches the circulation, judged against a reference dose that is usually intravenous.

For series [1], the target named is T1, Dual specificity tyrosine-phosphorylation-regulated kinase 1B (Homo sapiens, UniProt Q9Y463). Description: Inhibition of recombinant Dyrk1B (unknown origin) using FITC-Asp-His-Thr-Gly-Phe-Leu-Thr-Glu-Tyr-Val-Ala-Thr-Arg-NH2 as substrate after 60 mins.
Series [2] has as its target Insulin-like growth factor 1 receptor (Homo sapiens, UniProt P08069). Kind of series: Inhibition of human recombinant N-terminal His6-tagged IGF-1R using fluorescence substrate after 80 mins by caliper off-chip incubation mobility shift assay.
Series [3] has as its target T2, Dual specificity protein kinase TTK (Homo sapiens, UniProt P33981).
T2 sequence (P33981 whole entry): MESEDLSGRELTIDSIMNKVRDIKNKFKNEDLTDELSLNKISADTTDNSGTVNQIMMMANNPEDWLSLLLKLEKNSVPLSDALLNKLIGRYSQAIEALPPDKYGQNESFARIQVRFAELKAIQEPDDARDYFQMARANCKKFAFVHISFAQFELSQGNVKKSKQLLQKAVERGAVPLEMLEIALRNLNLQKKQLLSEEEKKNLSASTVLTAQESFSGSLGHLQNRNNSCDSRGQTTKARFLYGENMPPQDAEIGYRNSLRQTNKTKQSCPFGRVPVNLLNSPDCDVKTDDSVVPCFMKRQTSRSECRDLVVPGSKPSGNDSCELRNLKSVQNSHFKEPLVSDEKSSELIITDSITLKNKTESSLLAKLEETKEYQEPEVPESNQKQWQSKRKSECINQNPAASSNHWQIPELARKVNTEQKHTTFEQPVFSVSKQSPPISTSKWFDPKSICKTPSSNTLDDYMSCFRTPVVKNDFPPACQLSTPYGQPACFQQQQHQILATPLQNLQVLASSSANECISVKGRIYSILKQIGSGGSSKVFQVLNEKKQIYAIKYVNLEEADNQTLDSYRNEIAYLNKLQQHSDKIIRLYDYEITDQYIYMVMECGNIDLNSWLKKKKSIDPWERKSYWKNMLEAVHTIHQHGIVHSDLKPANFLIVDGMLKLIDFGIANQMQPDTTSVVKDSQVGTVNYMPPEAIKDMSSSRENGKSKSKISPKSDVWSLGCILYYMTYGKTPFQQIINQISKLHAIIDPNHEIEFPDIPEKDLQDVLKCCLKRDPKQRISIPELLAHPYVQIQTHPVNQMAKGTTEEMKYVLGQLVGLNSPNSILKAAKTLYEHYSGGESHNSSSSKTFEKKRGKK
Kind of series: Inhibition of human wild-type TTK (514 to 795) expressed in insect sf9 cells.

Another series relates to A-375. Description: Cytotoxicity against human A375 cells at 1.33 uM after 72 hrs by calcein green AM/propidium iodide staining-based assay in presence of AZD6244 relative to control. The series is classed as functional, cell-based. Summed up: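 A375 melanoma cells treated with AZD6244 with or without Dyrk1B inhibitor at 1.33 μM for 72 h. Viability by calcein green AM and propidium iodide staining; percentage of dead cells is mean and SEM of at least two separate experiments.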

Series [4] is described as follows: Intrinsic clearance in Wistar Han rat hepatocytes assessed per 10^6 cells. The settings on record: read-out: CLH. The series is classed as ADME, cell-based, Hepatocyte. In outline:
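Intrinsic clearance in Wistar Han rat hepatocytes, expressed as μL/min/1 × 10⁶ cells.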

The nature of series [5]: Aqueous solubility of the compound at pH 7.4. The series is classed as physicochemical. The settings on record: buffer.
Series [6] deals with T3, Dual specificity tyrosine-phosphorylation-regulated kinase 2 (Homo sapiens, UniProt Q92630).
T3 sequence (Q92630 whole entry): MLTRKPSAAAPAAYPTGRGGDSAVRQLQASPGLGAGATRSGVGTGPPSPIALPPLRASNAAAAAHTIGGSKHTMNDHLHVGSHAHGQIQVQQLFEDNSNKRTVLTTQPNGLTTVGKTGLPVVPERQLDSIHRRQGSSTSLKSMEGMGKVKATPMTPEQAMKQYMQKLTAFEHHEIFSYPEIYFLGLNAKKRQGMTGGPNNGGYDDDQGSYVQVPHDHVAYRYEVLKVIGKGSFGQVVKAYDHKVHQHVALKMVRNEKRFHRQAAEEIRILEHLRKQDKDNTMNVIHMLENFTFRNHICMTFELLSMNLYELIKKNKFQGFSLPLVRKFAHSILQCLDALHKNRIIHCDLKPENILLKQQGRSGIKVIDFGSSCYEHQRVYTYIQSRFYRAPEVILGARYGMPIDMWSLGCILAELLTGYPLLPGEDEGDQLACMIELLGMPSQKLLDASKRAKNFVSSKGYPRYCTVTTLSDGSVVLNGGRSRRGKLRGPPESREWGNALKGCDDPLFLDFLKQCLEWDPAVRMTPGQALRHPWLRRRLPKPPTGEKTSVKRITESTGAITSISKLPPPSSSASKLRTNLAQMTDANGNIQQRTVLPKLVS
Description: Inhibition of Dyrk2 (unknown origin).

Series [7] has as its target Cyclin-dependent kinase 2 (Homo sapiens, UniProt P24941). Description: Inhibition of human recombinant full length C-terminal His6-tagged CDK2 expressed in baculovirus infected Sf21 insect cells using fluorescence substrate after 60 mins by caliper off-chip incubation mobility shift assay.
Series [8] is described as follows: Clearance in Wistar Han rat plasma at 2 umol/kg. The series is classed as ADME, cell-free.
Series [9] is described as follows: Oral bioavailability in Wistar Han rat at 3 umol/kg. It counts as ADME, organism-based. The settings on record: in vivo.
Series [10] has as its target T1, Dual specificity tyrosine-phosphorylation-regulated kinase 1B. Description: Inhibition of human full length C-terminal c-Myc tagged Dyrk1B phosphorylation overexpressed in monkey COS1 cells after 5 hrs by ELISA. It counts as cell-based, COS-1. In general terms: An ELISA detects its analyte on a solid surface through an enzyme-linked reagent.
A short description of series [11]: Permeability across human Caco2 cells. The conditions noted are these: caco-2. The series is classed as ADME, cell-based. (Caco-2 monolayers are a common model of the intestinal barrier.)

Chain of Insulin-like growth factor 1 receptor (P08069 31-736 limits assumed): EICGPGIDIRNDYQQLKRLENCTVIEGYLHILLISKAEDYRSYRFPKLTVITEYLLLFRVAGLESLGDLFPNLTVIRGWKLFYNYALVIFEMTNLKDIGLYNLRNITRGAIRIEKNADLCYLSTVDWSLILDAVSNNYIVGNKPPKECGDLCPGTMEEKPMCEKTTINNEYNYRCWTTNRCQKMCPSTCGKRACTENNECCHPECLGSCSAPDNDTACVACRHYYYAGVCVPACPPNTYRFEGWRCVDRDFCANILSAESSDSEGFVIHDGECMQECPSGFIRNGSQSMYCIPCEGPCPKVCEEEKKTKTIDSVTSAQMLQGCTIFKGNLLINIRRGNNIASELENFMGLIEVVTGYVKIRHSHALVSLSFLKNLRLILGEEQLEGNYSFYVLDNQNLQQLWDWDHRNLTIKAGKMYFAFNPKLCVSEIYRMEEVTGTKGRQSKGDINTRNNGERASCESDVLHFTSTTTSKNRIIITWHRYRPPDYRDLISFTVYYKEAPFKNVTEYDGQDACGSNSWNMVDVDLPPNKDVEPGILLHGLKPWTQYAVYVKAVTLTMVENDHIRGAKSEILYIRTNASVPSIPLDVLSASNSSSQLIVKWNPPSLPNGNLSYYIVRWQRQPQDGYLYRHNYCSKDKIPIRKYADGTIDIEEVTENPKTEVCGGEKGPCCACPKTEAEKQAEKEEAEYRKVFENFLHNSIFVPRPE
Chain of Insulin-like growth factor 1 receptor (P08069 741-1367 limits assumed): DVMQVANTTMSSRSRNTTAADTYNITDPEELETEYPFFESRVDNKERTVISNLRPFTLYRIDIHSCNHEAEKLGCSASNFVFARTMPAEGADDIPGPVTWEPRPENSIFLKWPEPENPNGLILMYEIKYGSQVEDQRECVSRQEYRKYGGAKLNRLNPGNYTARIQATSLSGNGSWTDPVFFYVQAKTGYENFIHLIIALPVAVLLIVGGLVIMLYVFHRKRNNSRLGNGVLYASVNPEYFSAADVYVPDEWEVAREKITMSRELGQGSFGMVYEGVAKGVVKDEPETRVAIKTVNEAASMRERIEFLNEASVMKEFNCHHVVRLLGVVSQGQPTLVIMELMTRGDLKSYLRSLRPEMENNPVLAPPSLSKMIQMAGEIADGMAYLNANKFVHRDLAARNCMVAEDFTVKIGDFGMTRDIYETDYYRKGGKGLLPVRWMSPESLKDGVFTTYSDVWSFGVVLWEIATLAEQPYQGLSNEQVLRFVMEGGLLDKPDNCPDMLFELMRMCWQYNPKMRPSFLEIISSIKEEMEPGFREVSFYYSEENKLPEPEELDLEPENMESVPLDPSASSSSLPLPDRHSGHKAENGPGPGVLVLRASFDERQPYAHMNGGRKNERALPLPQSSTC
T1 sequence (Q9Y463 whole entry): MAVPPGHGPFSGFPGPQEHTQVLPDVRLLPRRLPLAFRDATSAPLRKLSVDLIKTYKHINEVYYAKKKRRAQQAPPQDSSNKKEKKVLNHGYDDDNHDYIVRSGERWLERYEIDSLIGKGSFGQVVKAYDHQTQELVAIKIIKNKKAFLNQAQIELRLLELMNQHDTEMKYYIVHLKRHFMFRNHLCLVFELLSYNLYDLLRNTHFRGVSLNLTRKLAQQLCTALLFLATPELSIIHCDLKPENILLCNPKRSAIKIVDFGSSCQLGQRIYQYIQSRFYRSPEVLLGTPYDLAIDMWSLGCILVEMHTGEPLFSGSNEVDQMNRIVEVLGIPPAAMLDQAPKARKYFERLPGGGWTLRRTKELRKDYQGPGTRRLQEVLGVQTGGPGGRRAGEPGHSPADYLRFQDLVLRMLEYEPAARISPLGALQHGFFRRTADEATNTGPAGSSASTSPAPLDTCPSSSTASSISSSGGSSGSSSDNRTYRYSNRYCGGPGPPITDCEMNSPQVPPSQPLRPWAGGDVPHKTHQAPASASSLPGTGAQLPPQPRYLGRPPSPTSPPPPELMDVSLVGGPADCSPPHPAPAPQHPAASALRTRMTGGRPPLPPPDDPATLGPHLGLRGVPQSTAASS

With `COc1cc(OC2CCN(C)CC2)ccc1Nc1nccc(-c2c[nH]c3cnccc23)n1`, the results for the half-inhibitory concentration (IC50) in series [1], in series [2] and in series [3] were 140 nM, 3300 nM and 20 nM, respectively.

Take `COc1cc(N2CCN(C)CC2)ccc1Nc1nccc(-c2cn(C)c3cnccc23)n1`: the outcome in the series on A-375 was inactive. In series [4], the hepatocyte CLint was 18 µL/min/1e6 cells. In [5], this molecule displayed a solubility above 755 µM. Also, the values for the IC50 in series [6], in [7] and in [2] were 190 nM, 4470 nM and 779 nM, respectively. In [8], the clearance stood at 27 mL/min/kg. Moreover, in series [9], the bioavailability amounted to 22%.

For the molecule `Cn1cc(-c2ccnc(-c3ccc(S(C)(=O)=O)cc3)n2)c2ccncc21`, the IC50 is 12 nM in [1], 810 nM in series [10], above 100000 nM in series [7] and above 10000 nM in [2]. Also, the permeability result in [11] was “permeable”. In addition, the hepatocyte CLint in series [4] came to 8 µL/min/1e6 cells. Besides, in [5], the concentration in solution (solubility) came to 2 µM (≈ 0.729 µg/mL). In addition, the clearance in series [8] is 23 mL/min/kg. In series [9], this molecule yielded a bioavailability of 37%.
